In ChEMBL document CHEMBL1134582 (J Med Chem, 2001):

Key:
[1] = molecular target: T1, Adenosine receptor A1 (Homo sapiens) (UniProt P30542); assay: Inhibition of Forskolin (10 nM) induced cAMP production at human Adenosine A1 receptor (compared to CPA in CHO cells); type: cell-based; details: in the assay text read “10 µM” for “10 nM”
T1 sequence (whole entry): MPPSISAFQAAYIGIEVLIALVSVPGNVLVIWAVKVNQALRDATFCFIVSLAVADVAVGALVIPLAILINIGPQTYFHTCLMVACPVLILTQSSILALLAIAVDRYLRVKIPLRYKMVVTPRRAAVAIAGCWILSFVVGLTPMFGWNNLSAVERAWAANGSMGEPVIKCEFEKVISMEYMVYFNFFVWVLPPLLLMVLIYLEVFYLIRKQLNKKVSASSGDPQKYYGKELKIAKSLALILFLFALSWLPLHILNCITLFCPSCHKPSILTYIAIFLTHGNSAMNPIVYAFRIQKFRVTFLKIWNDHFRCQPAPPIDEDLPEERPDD
In short: (§1)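 Cells expressing the human receptor (A1 in CHO) were grown overnight as monolayers and kept in DMEM/HEPES at pH 7.4. […] Forskolin was added at 10 µM (final) for 15 min. cAMP was measured by binding-protein assay. […] Mean ±SEM, n=3.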

[2] = molecular target: T2, Adenosine receptor A3 (Homo sapiens) (UniProt P0DMS8); assay: Agonistic activity expressed as the amount of [35S]GTP gamma-S bound at adenosine A3 receptor; type: functional
T2 sequence (whole entry): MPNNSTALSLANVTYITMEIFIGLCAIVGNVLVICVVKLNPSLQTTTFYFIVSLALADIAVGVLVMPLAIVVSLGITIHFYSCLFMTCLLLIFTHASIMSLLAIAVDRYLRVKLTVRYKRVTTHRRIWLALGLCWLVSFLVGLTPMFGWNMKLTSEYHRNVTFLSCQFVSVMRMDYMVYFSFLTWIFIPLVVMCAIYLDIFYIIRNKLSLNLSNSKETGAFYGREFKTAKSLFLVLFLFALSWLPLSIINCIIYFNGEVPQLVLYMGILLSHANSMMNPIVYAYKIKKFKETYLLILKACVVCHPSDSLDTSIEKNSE
In short: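 Membranes from CHO cells expressing the human A3 receptor (1–1.5 µg protein) were incubated with 1 µM GDP and no NaCl for 90 min at 25 °C. Mean ±SEM, n=3.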

[3] = molecular target: T2, Adenosine receptor A3 (Homo sapiens); assay: Agonistic activity expressed as the amount of [35S]GTP gamma-S bound +1 uM NECA at adenosine A3 receptor; type: functional
In short: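 Human A3 receptor in CHO-cell membranes (1–1.5 µg) was incubated with 1 µM GDP and no NaCl for 90 min at 25 °C. Mean ±SEM, n=3.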

[4] = molecular target: T1, Adenosine receptor A1 (Homo sapiens); assay: Inhibition of 10 nM Forskolin-induced cAMP production at human Adenosine A1 receptor compared to CPA in CHO cells; type: functional, cell-based; details: in the assay text read “10 µM” for “10 nM”; in short: as §1
[5] = molecular target: T3, Adenosine receptor A1 (Rattus norvegicus) (UniProt P25099); assay: Agonistic activity expressed as the amount of [35S]-GTP gamma-S bound at rat Adenosine A1 receptor; type: functional
T3 sequence (whole entry): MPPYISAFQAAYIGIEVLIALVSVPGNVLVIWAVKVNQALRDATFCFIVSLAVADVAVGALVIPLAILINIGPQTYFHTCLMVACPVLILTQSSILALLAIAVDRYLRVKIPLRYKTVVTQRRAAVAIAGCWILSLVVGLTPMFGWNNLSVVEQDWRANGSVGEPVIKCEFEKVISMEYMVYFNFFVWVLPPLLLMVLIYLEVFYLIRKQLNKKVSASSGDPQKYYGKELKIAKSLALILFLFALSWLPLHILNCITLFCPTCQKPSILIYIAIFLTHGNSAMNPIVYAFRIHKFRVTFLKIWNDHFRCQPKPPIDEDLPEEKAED
In short: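 [35S]GTPγS binding used 2 µg of rat cortex membrane protein with 10 µM GDP and 100 mM NaCl, incubated 90 min at 25 °C. Mean ±SEM, n=3.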

[6] = molecular target: T3, Adenosine receptor A1 (Rattus norvegicus); assay: Agonistic activity expressed as the amount of [35S]-GTP gamma-S bound +1 uM CPA at rat Adenosine A1 receptor; type: functional
In short: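 Rat cortex membranes (2 µg protein) were incubated with 10 µM GDP and 100 mM NaCl for 90 min at 25 °C. Mean ±SEM, n=3.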

SMILES | inhibition [1] [%] | further results
Nc1nc(Cl)nc2c1ncn2[C@@H]1O[C@H](COC2CC2)[C@@H](O)[C@H]1O | 49 | –
Nc1ncnc2c1ncn2[C@@H]1O[C@H](COC2CC2)[C@@H](O)[C@H]1O | 61 | –
CCNC(=O)[C@H]1O[C@@H](n2cnc3c(N)ncnc32)[C@H](O)[C@@H]1O | – | Activity [2]: 100; Activity [3]: 100
O[C@@H]1[C@H](O)[C@@H](COC2CC2)O[C@H]1n1cnc2c(NC3CCCC3)nc(Cl)nc21 | 43 | –
COC[C@H]1O[C@@H](n2cnc3c(NC4CCCC4)nc(Cl)nc32)[C@H](O)[C@@H]1O | 73 | –
CCOC[C@H]1O[C@@H](n2cnc3c(N)nc(Cl)nc32)[C@H](O)[C@@H]1O | 67 | –
COC[C@H]1O[C@@H](n2cnc3c(NCc4cccc(I)c4)ncnc32)[C@H](O)[C@@H]1O | 53 | –
CCOC[C@H]1O[C@@H](n2cnc3c(NC4CCCC4)nc(Cl)nc32)[C@H](O)[C@@H]1O | 62 | –
COC[C@H]1O[C@@H](n2cnc3c(N)ncnc32)[C@H](O)[C@@H]1O | – | inhibition [4]: 75%
COC[C@H]1O[C@@H](n2cnc3c(NC4CCCC4)ncnc32)[C@H](O)[C@@H]1O | 74 | –
CCOC[C@H]1O[C@@H](n2cnc3c(N)ncnc32)[C@H](O)[C@@H]1O | 57 | –
COC[C@H]1O[C@@H](n2cnc3c(N)nc(Cl)nc32)[C@H](O)[C@@H]1O | 78 | –
COC[C@H]1O[C@@H](n2cnc3c(NCc4cccc(I)c4)nc(Cl)nc32)[C@H](O)[C@@H]1O | 37 | –
O[C@@H]1[C@H](O)[C@@H](COC2CC2)O[C@H]1n1cnc2c(NC3CCCC3)ncnc21 | 62 | –
OC[C@H]1O[C@@H](n2cnc3c(NC4CCCC4)ncnc32)[C@H](O)[C@@H]1O | – | inhibition [4]: 69%; Activity [5]: 100; Activity [6]: 100
CCOC[C@H]1O[C@@H](n2cnc3c(NC4CCCC4)ncnc32)[C@H](O)[C@@H]1O | 69 | –
CCOC[C@H]1O[C@@H](n2cnc3c(NCc4cccc(I)c4)ncnc32)[C@H](O)[C@@H]1O | 6 | –
